{"data": "Measurements pooled from the literature", "matrix": "plasma", "note": "Protocols differ between the studies behind these lines."}
{"Compound": "N=c1c2c(-c3ccccc3)c(-c3ccccc3)n(Cc3ccccc3)c2ncn1[C@H]1CC[C@H](O)CC1", "host": "male Sprague-Dawley rat", "route": "oral", "dose": "2 mg/kg", "notes": "single dose", "bioavailability [%]": "> 80"}
{"Compound": "Cn1cnc(Cn2c(=O)[nH]/c(=N\\c3cc4cn(C)nc4cc3Cl)n(Cc3cc(F)c(F)cc3F)c2=O)n1", "host": "male Sprague-Dawley rat", "route": "oral", "dose": "25 mg/kg", "bioavailability [%]": 129}
{"Compound": "CN(C)C(=O)Oc1cc(OC(=O)N(C)C)cc(-c2cc3ccc(O)cc3o2)c1", "host": "male rat", "route": "oral", "dose": "5 mg/kg", "bioavailability [%]": 3.01}
{"Compound": "O=C(Nc1cccnn1)N1CCN([C@@H]2CCOc3cc(C(F)(F)F)ccc32)CC1", "host": "male Sprague-Dawley rat", "route": "oral", "dose": "0.3 mg/kg", "bioavailability [%]": 41}
{"Compound": "Cc1ncc(C)n2nc(/C=C/c3nc(N4CCCC4)cc(N4CCOCC4)n3)nc12", "host": "male Sprague-Dawley rat", "route": "oral", "dose": "0.3 mg/kg", "bioavailability [%]": 33}
{"Compound": "Cc1cnc(N2CC3(CCOCC3)C2)c(C(=O)Nc2ccc(C(=O)N3CCc4cc(C(=O)Nc5c(C)cccc5F)sc4-c4ccccc43)cc2)c1", "host": "rat", "route": "inhaled", "dose": "2.7 mg/kg", "notes": "single dose", "bioavailability [%]": "< 3"}
{"Compound": "[2H]C([2H])(c1cc(F)c(F)cc1F)n1c(=O)n(Cc2ncn(C)n2)c(=O)[nH]/c1=N\\c1cc2cn(C)nc2cc1Cl", "host": "male Sprague-Dawley rat", "route": "oral", "dose": "25 mg/kg", "bioavailability [%]": 117}
{"Compound": "CCC[C@@](N)(CO)CCc1ccc(OCCCCCC(C)C)cc1", "host": "rat", "route": "oral", "dose": "30 mg/kg", "bioavailability [%]": 35}
{"Compound": "Cl.Cl.O=C(CCN1CCCCC1)c1ccc(-c2ccc(C(=O)CCN3CCCCC3)cc2)cc1", "host": "Sprague-Dawley rat", "route": "oral", "dose": "100 mg/kg", "bioavailability [%]": 24.2}
{"Compound": "C#Cc1ccc2c(c1)C(c1ccccn1)=NCc1c(-c3cnco3)ncn1-2", "host": "male Sprague-Dawley rat", "route": "intraperitoneal", "dose": "10 mg/kg", "bioavailability [%]": 69}
{"Compound": "CS(=O)(=O)Nc1ccc(-c2ccnc(Nc3ccc(-n4ccnn4)cc3)n2)cc1", "host": "Sprague-Dawley rat", "route": "oral", "dose": "2 mg/kg", "bioavailability [%]": 5}
{"Compound": "COc1ncccc1-c1cnn2ccc(N3CCN(C(=O)OC(C)C)CC3)nc12", "host": "rat", "route": "oral", "dose": "10 mg/kg", "bioavailability [%]": 50}
{"Compound": "O=C([O-])C(=O)[O-].[NH-][C@@H]1CCCC[C@H]1[NH-].[Pt+4] (relative stereo)", "host": "rat", "route": "intravenous", "dose": "5 mg/kg", "bioavailability [%]": 100}
